Measurements published in paper PMC2494688 (Diabetes, 2008).

Columns and labels:
human GPR40 = human GPR40 (Homo sapiens, UniProt O14842); type: cell-based; settings: CHO cells, in words
In short: (§1)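 GPR40 stably expressed in CHO cells carrying NFAT β-lactamase, seeded 1 day before. Test compound in DMSO, diluted in assay buffer, added as a 5× solution. Calcium signal read on FLIPR from 10 s before addition. EC50 taken from concentration–response curves.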

mouse GPR40 = mouse GPR40 (Mus musculus, UniProt Q76JU9); type: cell-based; settings: CHO cells, in words
Chain of mouse GPR40 (Q76JU9 whole entry): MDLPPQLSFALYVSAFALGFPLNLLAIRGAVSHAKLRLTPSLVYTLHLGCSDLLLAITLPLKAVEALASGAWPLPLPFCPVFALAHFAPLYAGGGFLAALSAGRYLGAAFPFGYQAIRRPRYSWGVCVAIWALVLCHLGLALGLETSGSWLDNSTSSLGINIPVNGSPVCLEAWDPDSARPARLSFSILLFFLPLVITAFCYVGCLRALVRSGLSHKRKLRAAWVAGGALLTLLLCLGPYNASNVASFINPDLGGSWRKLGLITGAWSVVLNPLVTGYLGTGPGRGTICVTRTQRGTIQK
In short: as §1

[1] = tested on: islets from GPR40−/− mice; assay: Static GDIS assay, 1-h incubation, GPR40−/− islets; type: cell-based, mouse; settings: 200 μmol/l, 16 mmol/l glucose, n = 6, P > 0.05
In short: (§2)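 Islets isolated by collagenase digestion and Ficoll gradient, cultured overnight in RPMI-1640 with 11 mmol/l glucose. Preincubated 30 min in KRB (0.2% BSA) with 2 mmol/l glucose. One islet/well incubated 60 min at 2 or 16 mmol/l glucose, ± 200 μmol/l oleate or palmitate or 10 μmol/l test compound; DMSO vehicle. Insulin by ultrasensitive rat insulin ELISA. Two experiments, six replicates in total. Wild-type islets also tested across a compound concentration series at 16 mmol/l glucose (three experiments).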

[2] = tested on: islets from wild-type mice; assay: Static GDIS assay, 1-h incubation, wild-type islets; type: cell-based, mouse; settings: 200 μmol/l, 16 mmol/l glucose, n = 6
In short: as §2

wild-type C57BL/6 mice = assay: IPGTT in wild-type lean mice; type: in vivo, mouse; settings: 0.0025 mg/kg, positive control
In short: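 Lean male C57BL/6N mice fasted 5–6 h, dosed orally with compound (1–100 mg/kg) or 0.25% methylcellulose vehicle (10 ml/kg) 60 min before 2 g/kg i.p. dextrose. Tail glucose sampled to 60 min. Percent inhibition derived from the 0–60 min AUC minus the vehicle/water group AUC. Plasma compound measured by LC-MS/MS at 60 min of IPGTT (2 h post-dose).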

Chain of human GPR40 (O14842 whole entry): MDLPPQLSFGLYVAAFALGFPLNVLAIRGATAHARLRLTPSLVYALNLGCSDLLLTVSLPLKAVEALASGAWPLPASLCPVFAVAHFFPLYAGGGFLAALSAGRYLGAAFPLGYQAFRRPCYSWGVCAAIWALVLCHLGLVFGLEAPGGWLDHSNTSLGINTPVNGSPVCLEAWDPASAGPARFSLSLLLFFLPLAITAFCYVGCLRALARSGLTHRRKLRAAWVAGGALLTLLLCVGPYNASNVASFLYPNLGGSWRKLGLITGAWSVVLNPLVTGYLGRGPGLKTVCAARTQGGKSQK

Activation of human GPR40 receptor (human GPR40) | Activation of mouse GPR40 receptor (mouse GPR40) | Molecule | Promotion of glucose-dependent insulin secretion [1] | Promotion of glucose-dependent insulin secretion [2] | Effect on glucose excursion during IPGTT (wild-type C57BL/6 mice)
minimal activation | minimal activation | CCCC(=O)O [butyric C4:0] | – | – | –
– | – | CCCCCCCC/C=C\CCCCCCCC(=O)O [oleic C18:1, oleic acid] | 1.2 ± 0.3 fold | 1.9 ± 0.4 fold | –
– | – | CCCCCCCCCCCCCCCC(=O)O [palmitate, palmitic acid] | 1.8 ± 0.5 fold | 2.4 ± 0.3 fold | –
minimal activation | minimal activation | CCCCC(=O)O [pentanoic C5:0, pentanoic acid] | – | – | –
minimal activation | minimal activation | CCC(=O)O [propionic C3:0] | – | – | –
– | – | exendin-4: glucagon-like peptide 1 mimetic, positive control | – | – | completely prevented any glucose excursion
